This passage reports Km results from publication PMC5182512 (Phytochemistry, 2014).

This assay has as its target CrSMT (Chlamydomonas reinhardtii, UniProt A8IJ34). Put plainly: [methyl-3H3]SAM radiometric assay, initial velocity, Lineweaver-Burk. The format is biochemical. The note with it: E. coli lysate; 100 μM SAM (saturating), phosphate buffer pH 7.5. An outline of the steps: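 Recombinant 384-aa CrSMT expressed in E. coli BL21(DE3), IPTG-induced (0.4 mM, 2 h, 30 °C), French-press lysate in 20 mM phosphate, 5% glycerol, pH 7.5. Lysate (1–2 mg total protein) incubated 45 min with sterol acceptor 5–150 μM plus [methyl-3H3]SAM (0.6 μCi). Methanolic KOH saponification, hexane extraction of non-saponifiable lipids. Sterol-free background 500–1000 dpm. Lineweaver–Burk analysis.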

In the case of `CC(C)=CCC[C@@H](C)[C@H]1CC[C@@]2(C)C3=C(CC[C@]12C)[C@@]1(C)CC[C@H](O)C(C)(C)[C@@H]1CC3` [compound 1, Lanosterol], the Km was 24 µM.

In the case of `CC(C)=CCC[C@@H](C)[C@H]1CC[C@H]2C3=C(CC[C@]12C)[C@@]1(C)CC[C@H](O)C[C@@H]1CC3` [compound 9, Zymosterol], the Km is 22 µM.
